Test results from ChEMBL document CHEMBL1149480, “Discovery of a novel series of inhibitors of human cytomegalovirus primase” (Bioorg Med Chem Lett, 2006).
Activity calls are given as the source filed them. No cut-off for these calls is given here.

Columns and labels:
[1] = system: HFF; experiment: Antiviral activity against human CMV by luciferase reporter gene assay in HFF cells; format: functional, cell-based
Procedure, shortened: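 HFF cells (10^4/well) were rested 2 h, then infected with rhCMVLuc at MOI 1 pfu/cell. Inoculum was removed after 1 h and drug added (0.005–5 µM or 0.05–50 µM) for 48 h at 37 °C. Luciferase was read with Mg(OAc)2, 30 mM Tricine pH 7.8 and 200 µM EDTA. IC50 is 50% inhibition of hCMV DNA replication.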

[2] = system: Murid betaherpesvirus 1; experiment: Antiviral activity against mouse CMV; format: functional, organism-based
[3] = system: Caviid betaherpesvirus 2; experiment: Antiviral activity against guinea pig CMV; format: functional, organism-based
[4] = Ratio of antiviral activity against human CMV to rhesus CMV; format: functional, Cercopithecine herpesvirus 8
[5] = system: Human immunodeficiency virus; experiment: Antiviral activity against HIV; format: functional, organism-based
[6] = system: Murid betaherpesvirus 2; experiment: Antiviral activity against rat CMV; format: functional, organism-based
[7] = system: Human gammaherpesvirus 4; experiment: Antiviral activity against EBV; format: functional, organism-based
[8] = system: Human alphaherpesvirus 1; experiment: Antiviral activity against HSV; format: functional, organism-based
[9] = system: Human betaherpesvirus 6; experiment: Antiviral activity against HHV6; format: functional, organism-based
[10] = system: Human betaherpesvirus 5; experiment: Inhibition of human CMV growth by viral yield assay; format: functional
Procedure, shortened: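 Viral yield: once CPE appeared, well supernatants were serially diluted 1:2 sixteen times and used to infect fresh HFF cells (10^4/well). Inoculum was removed after 1 h; cells were incubated 5–7 days until CPE. Yield was quantified and IC99.9 taken as the drug concentration giving 99.9% inhibition of replication.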

[11] = system: Jurkat; experiment: Cytotoxicity against human Jurkat cells; format: functional, cell-based
Procedure, shortened: (§1)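 HFF or Jurkat cells were seeded and compound added 3 h later. Alamar blue staining at 0, 24, 48 and 72 h, then a further 3 h incubation, with fluorescence read-out. IC50 is the concentration inhibiting cell growth by 50%.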

[12] = system: Human betaherpesvirus 5; experiment: Inhibition of human CMV growth by plaque reduction assay; format: functional
Procedure, shortened: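 Plaques counted after 10-day incubation of 10^5 cells infected with 1000 pfu of wild-type, clinical-isolate or resistant virus; IC99.9 is the drug amount inhibiting plaque formation by 99.9%.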

[13] = system: HFF; experiment: Antiviral activity against human CMV by dot blot assay in HFF cells; format: functional, cell-based
Procedure, shortened: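 Dot blot DNA replication readout. HFF cells were seeded at 2 × 10^4 cells/well and infected with rhCMVLuc, clinical isolates or wild-type virus, then incubated 72 h with drug. Cells were lysed in 0.4 N NaOH, 0.5 M EDTA, applied to membrane by microfiltration and UV-crosslinked. DNA was hybridized to a hCMV-specific 32P probe and detected by phosphorimaging.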

[14] = system: HFF; experiment: Cytotoxicity against HFF cells; format: functional, cell-based; conditions: Homo sapiens; procedure, shortened: as §1
[15] = system: DNA primase UL70 (Human cytomegalovirus); experiment: Binding affinity to human CMV UL70 primase by immunoprecipitation assay; conditions: Human betaherpesvirus 5; tested as the 3H-labelled form

SMILES | IC50 [1] | Activity [2] | Activity [3] | Selectivity ratio [4] | Activity [5] | Activity [6] | Activity [7] | Activity [8] | Activity [9] | also measured
Cc1cn(-c2nc(N(C)Cc3ccccc3)nc(C)c2[N+](=O)[O-])cn1 | 10 µM | inactive | inactive | >=10 | inactive | inactive | inactive | inactive | inactive | 
Cc1nccn1-c1nc(N(C)Cc2ccccc2)ncc1[N+](=O)[O-] | 3 µM | inactive | inactive | >=10 | inactive | inactive | inactive | inactive | inactive | 
Cc1nc(N(C)Cc2ccccc2)nc(-n2ccnc2C)n1 | > 30 µM | inactive | inactive | >=10 | inactive | inactive | inactive | inactive | inactive | 
Cc1nccn1-c1nc(N(C)Cc2ccccc2)nc2c1S(=O)(=O)CC2 | > 30 µM | inactive | inactive | >=10 | inactive | inactive | inactive | inactive | inactive | 
Cc1nccn1-c1nc(N(C)Cc2ccccc2)nc(C(C)C)c1[N+](=O)[O-] | 3 µM | inactive | inactive | >=10 | inactive | inactive | inactive | inactive | inactive | 
Cc1nc(N(C)Cc2ccccc2)nc(-n2ccnc2C(C)C)c1[N+](=O)[O-] | 0.77 µM | inactive | inactive | >=10 | inactive | inactive | inactive | inactive | inactive | 
Cc1nc(N(C)c2ccccc2)nc(-n2ccnc2C)c1[N+](=O)[O-] | 0.55 µM | inactive | inactive | >=10 | inactive | inactive | inactive | inactive | inactive | IC100 [10]: 2 µM; IC50 [11]: 80 µM; IC100 [12]: 2.5 µM; IC50 [13]: 0.3 µM; IC50 [14]: 100 µM
Cc1nc(NC2CCc3ccccc32)nc(-n2ccnc2C)c1[N+](=O)[O-] (stereo not given) |  | inactive | inactive | >=10 | inactive | inactive | inactive | inactive | inactive | IC100 [10]: 0.1 µM; IC50 [11]: 100 µM; IC100 [12]: 0.5 µM; IC50 [13]: 0.053 µM; IC50 [14]: > 100 µM
Nc1nc2c(ncn2COC(CO)CO)c(=O)[nH]1 [GANCICLOVIR] |  |  |  |  |  |  |  |  |  | IC100 [10]: 5 µM; IC50 [11]: > 100 µM; IC100 [12]: 10 µM; IC50 [14]: > 100 µM
CCc1nc(N(C)Cc2ccccc2)nc(-n2ccnc2C)c1[N+](=O)[O-] | 0.17 µM | inactive | inactive | >=10 | inactive | inactive | inactive | inactive | inactive | Activity ([2]; tested as the 3H-labelled form): inactive; Activity ([3]; tested as the 3H-labelled form): inactive; Activity ([5]; tested as the 3H-labelled form): inactive; Activity ([6]; tested as the 3H-labelled form): inactive; Activity ([7]; tested as the 3H-labelled form): inactive; Activity [15]: Active; Activity ([8]; tested as the 3H-labelled form): inactive; Activity ([9]; tested as the 3H-labelled form): inactive
[3H]CC([3H])c1nc(N(C)Cc2ccccc2)nc(-n2ccnc2C)c1[N+](=O)[O-] (stereo not given) |  |  |  | >=10 |  |  |  |  |  | 
CCCCN(C)c1nc(C)c([N+](=O)[O-])c(-n2ccnc2C)n1 |  | inactive | inactive | >=10 | inactive | inactive | inactive | inactive | inactive | IC50 [13]: 0.3 µM
Cc1nccn1-c1nc(N(C)Cc2ccccc2)nc(Cl)c1[N+](=O)[O-] | > 30 µM | inactive | inactive | >=10 | inactive | inactive | inactive | inactive | inactive | 
Nc1ccn(C[C@@H](CO)OCP(=O)(O)O)c(=O)n1.O.O [CIDOFOVIR] |  |  |  |  |  |  |  |  |  | IC100 [10]: 1 µM; IC50 [11]: 100 µM; IC100 [12]: 2.5 µM; IC50 [14]: > 100 µM
Cc1nc(N(C)Cc2ccccc2)nc(-n2ccnc2-c2ccccc2)c1[N+](=O)[O-] | 5 µM | inactive | inactive | >=10 | inactive | inactive | inactive | inactive | inactive | 
Cc1nccn1-c1nc(N(C)Cc2ccccc2)nc(CCN(C)C)c1[N+](=O)[O-] | 6 µM | inactive | inactive | >=10 | inactive | inactive | inactive | inactive | inactive | 
Cc1nc(N(C)Cc2ccccc2)nc(-n2ccnc2C)c1[N+](=O)[O-] | 0.039 µM | inactive | inactive | >=10 | inactive | inactive | inactive | inactive | inactive | IC100 [10]: 0.2 µM; IC50 [11]: 25 µM; IC100 [12]: 0.5 µM; IC50 [13]: 0.061 µM; IC50 [14]: > 100 µM
Cc1nc(N(C)Cc2ccccc2)nc(-n2c(C)nc3ccccc32)c1[N+](=O)[O-] | > 30 µM | inactive | inactive | >=10 | inactive | inactive | inactive | inactive | inactive | 
CCc1nccn1-c1nc(N(C)Cc2ccccc2)nc(C)c1[N+](=O)[O-] | 0.19 µM | inactive | inactive | >=10 | inactive | inactive | inactive | inactive | inactive | 
Cc1nc(N2CCC(C)CC2)nc(-n2ccnc2C)c1[N+](=O)[O-] |  | inactive | inactive | >=10 | inactive | inactive | inactive | inactive | inactive | IC50 [13]: 0.3 µM
CCOc1nc(C)c([N+](=O)[O-])c(-n2ccnc2C)n1 |  | inactive | inactive | >=10 | inactive | inactive | inactive | inactive | inactive | IC50 [13]: 0.67 µM
Cc1nc(N(C)Cc2ccccc2)nc(-n2ccnc2C)c1C#N | > 30 µM | inactive | inactive | >=10 | inactive | inactive | inactive | inactive | inactive | 
Cc1nc(N(C)Cc2ccccc2)nc(-n2ccnc2)c1[N+](=O)[O-] | 0.02 µM | inactive | inactive | >=10 | inactive | inactive | inactive | inactive | inactive | 
Cc1cc(-n2ccnc2C)nc(N(C)Cc2ccccc2)n1 | > 30 µM | inactive | inactive | >=10 | inactive | inactive | inactive | inactive | inactive | 
